Measurements reported in ChEMBL document CHEMBL1134622, “Piperazine-based CCR5 antagonists as HIV-1 inhibitors. II. Discovery of 1-[(2,4-dimethyl-3-pyridinyl)carbonyl]-4- methyl-4-[3(S)-methyl-4-[1(S)-[4-(trifluoromethyl)phenyl]ethyl]-1-piperazinyl]- piperidine N1-oxide (Sch-350634), an orally bioavailable, potent CCR5 antagonist” (J Med Chem, 2001).

Legend:
[1] = molecular target: T1, C-C chemokine receptor type 5 (Homo sapiens, UniProt P51681); test: Binding affinity towards C-C chemokine receptor type 5
How it was run: (§1)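 CCR5 Ki in nM. Standard error 10%; assay-to-assay variability 2-3-fold.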

Rattus norvegicus = test: Pharmacokinetic characterization measured on oral blood levels in rat at 10 mg/kg (0-6 hr); assay type: ADME, organism-based; parameters: time < 6 hr, dose 10 mg/kg, route oral; settings: in vivo
How it was run: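 Rats given compound orally at 10 mg/kg. Plasma concentrations followed over 6 h. Blood levels expressed as AUC (0-6 h) of the concentration-time plot, in ng/mL h.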

U-87 MG [2] = test: Inhibition of the entry of HIV-1 reporter virus (ADA) into U-87 cells; assay type: functional, cell-based, U-87MG ATCC; settings: Homo sapiens
How it was run: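 Single-cycle infectivity assay in U-87 cells with HIV-1 reporter virus (ADA). IC50 is the concentration giving 50% inhibition of viral entry. 95% confidence limit within 1 log; intra-assay variation under 0.5 log.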

U-87 MG [3] = test: Inhibition of the entry of HIV-1 reporter virus (JrF1) into U-87 cells; assay type: functional, cell-based, U-87MG ATCC; settings: Homo sapiens
How it was run: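 Entry of HIV-1 reporter virus (JrFl) into U-87 cells. IC50 is the concentration inhibiting entry by 50%. 95% confidence limit within 1 log; intra-assay variation under 0.5 log.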

[4] = Plasma concentration after 0 hours of intravenous administration in dog; assay type: ADME, organism-based, Canis lupus familiaris; settings: read-out: Co
How it was run: (§2)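 Beagle dogs and cynomolgus monkeys. IV dose 1 mg/kg. Oral dose 3 mg/kg in dog, 10 mg/kg in monkey. Plasma sampled over 0-24 h. […] Bioavailability is dose-corrected from oral vs iv AUC.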

Canis familiaris [5] = test: Area under concentration curve in Beagle dogs after iv administration (0-24 hr); assay type: ADME, organism-based, Canis lupus familiaris; parameters: time < 24 hr, route intravenous; settings: dog, in vivo; how it was run: as §2
[6] = Maximum plasma concentration after oral administration in dog; assay type: ADME, organism-based, Canis lupus familiaris; parameters: route oral; how it was run: as §2
Canis familiaris [7] = test: Area under concentration curve in Beagle dogs after oral administration (0-24 hr); assay type: ADME, organism-based, Canis lupus familiaris; parameters: time < 24 hr, route oral; settings: dog, in vivo; how it was run: as §2
[8] = molecular target: T2, Muscarinic acetylcholine receptor M2 (Homo sapiens, UniProt P08172); test: Binding affinity against muscarinic acetylcholine receptor M2
T2 sequence (P08172 whole entry): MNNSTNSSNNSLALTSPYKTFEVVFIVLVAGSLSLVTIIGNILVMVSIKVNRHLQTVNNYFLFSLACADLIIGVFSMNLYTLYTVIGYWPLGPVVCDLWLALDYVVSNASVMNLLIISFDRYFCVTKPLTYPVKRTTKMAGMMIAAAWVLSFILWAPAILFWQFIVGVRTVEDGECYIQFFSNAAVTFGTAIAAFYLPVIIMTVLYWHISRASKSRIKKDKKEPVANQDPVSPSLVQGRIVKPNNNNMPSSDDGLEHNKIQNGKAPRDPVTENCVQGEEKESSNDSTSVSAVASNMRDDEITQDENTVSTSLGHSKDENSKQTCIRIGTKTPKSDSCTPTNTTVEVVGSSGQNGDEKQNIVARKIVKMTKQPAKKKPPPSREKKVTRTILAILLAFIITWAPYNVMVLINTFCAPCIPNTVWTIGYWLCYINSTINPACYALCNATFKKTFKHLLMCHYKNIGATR

Cynomolgus monkey [9] = test: Area under concentration curve in cynomolgus monkey after oral administration; assay type: ADME, organism-based, Macaca fascicularis; settings: in vivo; how it was run: as §2
[10] = Maximum plasma concentration after oral administration in monkey; assay type: ADME, organism-based; parameters: route oral; settings: simiiformes; how it was run: as §2
[11] = Bioavailability in monkey after oral administration.; assay type: ADME, organism-based; settings: simiiformes, in vivo, read-out: BA; how it was run: as §2
[12] = molecular target: T1, C-C chemokine receptor type 5; test: Binding affinity at C-C chemokine receptor type 5; how it was run: as §1
[13] = Plasma concentration after 0 hours of intravenous administration in cunomolgus monkey; assay type: ADME, organism-based, Macaca fascicularis; settings: cynomolgus monkey; how it was run: as §2
Cynomolgus monkey [14] = test: Area under concentration curve in cynomolgus monkey after iv administration; assay type: ADME, organism-based, Macaca fascicularis; settings: in vivo; how it was run: as §2
[15] = Time required for the maximum plasma concentration in rat blood levels at 10 mg/kg; assay type: ADME, organism-based; parameters: dose 10 mg/kg
[16] = Bioavailability in dog after oral administration.; assay type: ADME, organism-based, Canis lupus familiaris; settings: in vivo, read-out: BA; how it was run: as §2
[17] = Plasma concentration after 6 hours of oral administration in rat; assay type: ADME, organism-based; settings: read-out: C6h
[18] = Time required for the maximum plasma concentration in rat.; assay type: ADME, organism-based
[19] = Half life determined after iv administration to dog; assay type: ADME, organism-based, Canis lupus familiaris; settings: in vivo; how it was run: as §2
[20] = Half life determined after iv administration to monkey; assay type: ADME, organism-based; settings: simiiformes, in vivo; how it was run: as §2
[21] = molecular target: T1, C-C chemokine receptor type 5; test: Inhibitory activity against C-C chemokine receptor type 5; how it was run: as §1

T1 sequence (P51681 whole entry): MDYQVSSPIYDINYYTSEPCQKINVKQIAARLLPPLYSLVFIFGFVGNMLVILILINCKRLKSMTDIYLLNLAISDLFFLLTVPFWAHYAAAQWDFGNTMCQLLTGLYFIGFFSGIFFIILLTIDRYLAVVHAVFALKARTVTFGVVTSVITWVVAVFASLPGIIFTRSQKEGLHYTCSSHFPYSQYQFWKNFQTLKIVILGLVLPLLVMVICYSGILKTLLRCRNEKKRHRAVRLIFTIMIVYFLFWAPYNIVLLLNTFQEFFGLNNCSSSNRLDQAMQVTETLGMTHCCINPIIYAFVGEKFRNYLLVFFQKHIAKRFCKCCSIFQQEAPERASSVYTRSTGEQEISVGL

Row | Structure (SMILES) | Ki [1] [nM] | AUC (Rattus norvegicus) [ng·h/mL] | IC50 (U-87 MG [2]) [nM] | also measured
1 | Cc1cccc(C)c1C(=O)N1CCC(N2CCN(Cc3ccc(I)cc3)CC2)CC1 | 440 |  |  | 
2 | Cc1cccc(O)c1C(=O)N1CCC(C)(N2CCN([C@@H](C)c3ccc(C(F)(F)F)cc3)[C@@H](C)C2)CC1 | 5 | 2540 | 3.2 | 
3 | Cc1cccc(O)c1C(=O)N1CCC(C)(N2CCN([C@@H](C)c3ccc(S(C)(=O)=O)cc3)[C@@H](C)C2)CC1 | 15 | 384 | 4 | 
4 | Cc1cccc(C)c1C(=O)N1CCC(N2CCN([C@@H](C)c3ccc(I)cc3)[C@@H](C)C2)CC1 | 20 |  |  | IC50 (U-87 MG [3]): 7 nM
5 | C[C@H]1CN(C2(C)CCN(C(=O)c3c(N)cccc3Cl)CC2)CCN1[C@@H](C)c1ccc(S(C)(=O)=O)cc1 | 5 | 447 | 0.8 | 
6 | Cc1cccc(C)c1C(=O)N1CCC(C)(N2CCN([C@@H](C)c3ccc(S(C)(=O)=O)cc3)[C@@H](C)C2)CC1 | 3 |  | 0.5 | 
7 | C[C@H]1CN(C2(C)CCN(C(=O)c3c(N)cccc3Cl)CC2)CCN1[C@@H](C)c1ccc(I)cc1 | 12 | 1980 | 2 | 
8 | Cc1ccnc(C)c1C(=O)N1CCC(C)(N2CCN([C@@H](C)c3ccc(C(F)(F)F)cc3)[C@@H](C)C2)CC1 |  | 3900 | 0.5 | concentration at 0 h [4]: 346 ng/mL; AUC (Canis familiaris [5]): 1610 ng·h/mL; Cmax [6]: 226 ng/mL; AUC (Canis familiaris [7]): 1580 ng·h/mL; Ki [8]: 2500 nM; AUC (Cynomolgus monkey [9]): 2740 ng·h/mL; Cmax [10]: 281 ng/mL; bioavailability [11]: 27.5%; Ki [12]: 2.3 nM; C0 at 0 h [13]: 390 ng/mL; AUC (Cynomolgus monkey [14]): 996 ng·h/mL; Tmax [15]: 1.5 h; bioavailability [16]: 33%
9 | Cc1cccc(C)c1C(=O)N1CCC(C)(N2CCN(Cc3ccc(I)cc3)CC2)CC1 | 62 |  |  | 
10 | Cc1cccc(C)c1C(=O)N1CCC(C)(N2CCN([C@@H](C)c3ccc(C(F)(F)F)cc3)[C@@H](C)C2)CC1 | 1 | 922 | 0.4 | 
11 | Cc1cccc(C)c1C(=O)N1CCC(C)(N2CCN([C@@H](C)c3ccc(I)cc3)[C@@H](C)C2)CC1 | 5 | 822 | 1 | 
12 | Cc1cccc(C)c1C(=O)N1CCC(N2CCN(Cc3ccc(I)cc3)[C@@H](C)C2)CC1 | 30 |  |  | 
13 | Cc1cc[n+]([O-])c(C)c1C(=O)N1CCC(C)(N2CCN([C@@H](C)c3ccc(C(F)(F)F)cc3)[C@@H](C)C2)CC1 |  | 9240 | 1 | AUC (Canis familiaris [5]): 3240 ng·h/mL; Cmax [6]: 690 ng/mL; AUC (Canis familiaris [7]): 6290 ng·h/mL; concentration at 6 h [17]: 1300 ng/mL; Ki [8]: 250 nM; AUC (Cynomolgus monkey [9]): 15400 ng·h/mL; Cmax [10]: 1420 ng/mL; bioavailability [11]: 59%; Tmax [18]: 2.5 h; Ki [12]: 7 nM; AUC (Cynomolgus monkey [14]): 2610 ng·h/mL; half-life [19]: 6 h; bioavailability [16]: 65%; half-life [20]: 4 h
14 | Cc1cccc(C)c1C(=O)N1CCC(N2CCN([C@@H](C)c3ccc(Br)cc3)[C@@H](C)C2)CC1 | 23 |  |  | IC50 [21]: 6 nM
15 | C[C@H]1CN(C2(C)CCN(C(=O)c3c(N)cccc3Cl)CC2)CCN1[C@@H](C)c1ccc(C(F)(F)F)cc1 | 5 | 1870 | 1.2 | 
16 | Cc1cccc(C)c1C(=O)N1CCC(C)(N2CCN(Cc3ccc(I)cc3)[C@@H](C)C2)CC1 | 8 |  |  | IC50 (U-87 MG [3]): 2.7 nM
17 | Cc1cccc(C)c1C(=O)N1CCC(N2CCN([C@@H](C)c3ccccc3)[C@@H](C)C2)CC1 | 275 |  |  | 
18 | Cc1cccc(O)c1C(=O)N1CCC(C)(N2CCN([C@@H](C)c3ccc(I)cc3)[C@@H](C)C2)CC1 | 7 | 2810 | 1 | 
